Results on 6 molecules are retold here after paper PMC10685179 (RSC Advances, 2023).

Assay [1] relates to P. mirabilis KA320. Put plainly: Agar well-diffusion, inhibition zone. In kind it is cell-based, Proteus mirabilis. As to conditions: Proteus mirabilis, KA320, read-out: Average diameter of inhibition zone (ZI). Put shortly:
(§1)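 Clinical MDR isolates from complicated UTI patients. Suspensions were made in Tryptic Soya and Sabouraud broths from subcultures on Tryptic Soya and Sabouraud agar plates. Agar well diffusion followed CLSI guidelines, with test compounds applied at 10 μM in DMSO. Fosfomycin and fluconazole were positive controls and DMSO the negative control. Zone diameters were read in mm, in triplicate.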
In general terms: In agar diffusion tests the substance spreads into inoculated agar from a disc or well.

The subject of assay [2] is S. aureus KA112. Put plainly: Broth microdilution MIC and MBC. In kind it is cell-based. As to conditions: Staphylococcus aureus; for MIC: KA112, 24 h; for MBC: KA112, read-out: MBC/MIC.
Assay [3] deals with E. coli KA780. Put plainly: Broth microdilution MIC and MBC. In kind it is cell-based. As to conditions: Escherichia coli; for MIC: KA780, 24 h; for MBC: KA780, read-out: MBC/MIC. (Dilution methods test growth across graded concentrations, often in twofold steps.)
The test system of assay [4] is E. faecalis KA247. As to the kind of experiment: Agar well-diffusion, inhibition zone. It is filed as cell-based, Enterococcus faecalis. Conditions: Enterococcus faecalis, KA247, read-out: Average diameter of inhibition zone (ZI). Put shortly: as §1
In assay [5] the test system is C. albicans KA205. Put plainly: Broth microdilution MIC and MFC. In kind it is cell-based. Conditions: Candida albicans; for MIC: KA205, 24 h; for MFC: KA205, read-out: MFC/MIC.
Assay [6] deals with C. tropicalis KA205. Put plainly: Broth microdilution MIC and MFC. It is filed as cell-based. Conditions: Candida tropicalis; for MIC: KA205, 24 h; for MFC: KA205, read-out: MFC/MIC.
Another assay deals with fungal isolates. Put plainly: Broth microdilution MIC/MFC, fungal panel. In kind it is cell-based.
The subject of assay [7] is E. coli KA780. As to the kind of experiment: Agar well-diffusion, inhibition zone. In kind it is cell-based, Escherichia coli. As to conditions: for zone of inhibition at 10 µM: Escherichia coli, KA780, read-out: Average diameter of inhibition zone (ZI). Put shortly:
as §1

For assay [8], the system named is P. mirabilis KA320. As to the kind of experiment: Broth microdilution MIC and MBC. It is filed as cell-based. As to conditions: Proteus mirabilis; for MIC: KA320, 24 h; for MBC: KA320, read-out: MBC/MIC.
Assay [9] relates to C. tropicalis KA205. Put plainly: Agar well-diffusion, inhibition zone. In kind it is cell-based, Candida tropicalis. As to conditions: Candida tropicalis, KA205, read-out: Average diameter of inhibition zone (ZI). Put shortly: as §1
Assay [10] has as its system C. albicans KA205. Put plainly: Agar well-diffusion, inhibition zone. In kind it is cell-based, Candida albicans. As to conditions: Candida albicans, KA205, read-out: Average diameter of inhibition zone (ZI). Put shortly:
as §1

Assay [11] relates to E. faecalis KA247. Put plainly: Broth microdilution MIC and MBC. In kind it is cell-based. Conditions: Enterococcus faecalis, KA247, 24 h.
Assay [12] relates to S. aureus KA112. Put plainly: Agar well-diffusion, inhibition zone. As to conditions: Staphylococcus aureus, KA112, read-out: Average diameter of inhibition zone (ZI). It is filed as cell-based, Staphylococcus aureus. Put shortly:
as §1

In the next assay the target is E. coli MurA enzyme (Escherichia coli, UniProt P0A749). As to the kind of experiment: MurA enzyme inhibition assay. It is filed as biochemical. As to conditions: for remaining activity at 100 µM: read-out: RA (residual activity), at 100 μM.
Assay [13] concerns MDR bacterial and fungal isolates. Put plainly: Broth microdilution MIC/MBC/MFC, whole panel. In kind it is cell-based. Conditions: bactericidal/fungicidal if MBC or MFC not greater than four times the MIC.
The subject of assay [14] is BNL: mouse normal liver cells. As to the kind of experiment: SRB cytotoxicity assay on normal cells. In kind it is cell-based. Put shortly:
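Mouse normal liver BNL cells were grown in DMEM with 10% heat-inactivated FBS, penicillin and streptomycin, at 37 °C in 5% CO2. […] SRB assay: 10% TCA fixation at 4 °C for 1 h, 0.4% SRB for 10 min at room temperature, 1% acetic acid washes, 10 mM Tris solubilisation, absorbance at 540 nm. Mean of three, with SD.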
Background: The SRB assay estimates cell density from bound dye.

Values after ≈ are worked out from the molar mass of the structure shown. Like-named read-outs stand apart in the source and are kept apart here. A value given as a limit tells only on which side of the number the result lay.

Usually zone of inhibition stands for the extent of the growth-free halo in a diffusion test. What is called MIC is the least concentration at which growth counts as inhibited. As a reminder, the IC50 is the point on the concentration scale where inhibition reaches its midpoint.

Sequence of E. coli MurA enzyme (P0A749 whole entry): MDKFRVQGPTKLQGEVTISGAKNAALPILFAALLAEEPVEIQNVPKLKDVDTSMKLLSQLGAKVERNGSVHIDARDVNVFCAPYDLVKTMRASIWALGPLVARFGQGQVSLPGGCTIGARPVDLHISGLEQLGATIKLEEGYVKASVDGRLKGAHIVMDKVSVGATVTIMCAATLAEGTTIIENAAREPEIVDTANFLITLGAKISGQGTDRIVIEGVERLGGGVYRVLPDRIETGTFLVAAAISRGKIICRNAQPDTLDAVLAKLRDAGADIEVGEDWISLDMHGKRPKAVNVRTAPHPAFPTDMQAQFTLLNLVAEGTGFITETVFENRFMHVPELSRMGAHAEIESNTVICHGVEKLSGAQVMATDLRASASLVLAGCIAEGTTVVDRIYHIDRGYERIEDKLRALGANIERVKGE

Take `CCOP(=O)(OCC)C(Nc1nc2c(-c3ccc([N+](=O)[O-])cc3)nn(-c3ccccc3)c2s1)c1ccc(Cl)cc1` (centres unmarked) [Compound 3, Diethyl((4-chlorophenyl)((3-(4-nitrophenyl)-1-phenyl-1H-pyrazolo[4,3-d]thiazol-5-yl)amino)methyl)phosphonate]: the zone of inhibition at 10 µM amounted to 17 ± 0.71 mm in the assay on P. mirabilis KA320 [1]; 18 ± 0.05 mm in the assay with E. faecalis KA247 [4]; 19 ± 0.14 mm in the assay on E. coli KA780 [7]; 17 ± 0.48 mm in the assay with C. tropicalis KA205 [9]; 17 ± 0.88 mm in the assay on C. albicans KA205 [10]; 18 ± 0.31 mm with S. aureus KA112 [12]. In addition, the MIC against S. aureus KA112 [2] was 1 µg/mL (≈ 1.67 µM); with E. coli KA780 [3] it was 1 µg/mL (≈ 1.67 µM); against C. albicans KA205 [5], 1 µg/mL (≈ 1.67 µM); against C. tropicalis KA205 [6], 1 µg/mL (≈ 1.67 µM); against P. mirabilis KA320 [8] it was 2 µg/mL (≈ 3.34 µM); in the assay with E. faecalis KA247 [11], 2 µg/mL (≈ 3.34 µM). The MBC in the assay with S. aureus KA112 [2] is 2 µg/mL (≈ 3.34 µM); in the assay with E. coli KA780 [3], 1 µg/mL (≈ 1.67 µM); in the assay on P. mirabilis KA320 [8] it was 1 µg/mL (≈ 1.67 µM). For the same molecule, the MFC in the assay on C. albicans KA205 [5] is 1 µg/mL (≈ 1.67 µM); in the assay with C. tropicalis KA205 [6], 0.5 µg/mL (≈ 0.836 µM); with fungal isolates it was 0.5 to 1 µg/mL (≈ 0.836 to 1.67 µM).
With `C[C@@H]1O[C@@H]1P(=O)(O)O` [FO, fosfomycin, reference compound], the zone of inhibition at 10 µM in the assay on P. mirabilis KA320 [1] is 19 ± 0.13 mm; in the assay with E. faecalis KA247 [4], 17 ± 0.34 mm; in the assay with E. coli KA780 [7], 11 mm; with S. aureus KA112 [12] it was 18 ± 0.32 mm. In addition, the minimal inhibitory concentration (MIC) is 8 µg/mL (≈ 57.9 µM) against S. aureus KA112 [2], 256 µg/mL (≈ 1850 µM) against E. coli KA780 [3], 16 µg/mL (≈ 116 µM) in the assay with P. mirabilis KA320 [8] and 8 µg/mL (≈ 57.9 µM) in the assay with E. faecalis KA247 [11]. For the same molecule, the MBC in the assay on S. aureus KA112 [2] stood at 0.4 µg/mL (≈ 2.9 µM); with E. coli KA780 [3] it was 1 µg/mL (≈ 7.24 µM); in the assay with P. mirabilis KA320 [8] it was 1 µg/mL (≈ 7.24 µM). Moreover, the IC50 against E. coli MurA enzyme (IC50, preincubation 0 min) was 52 ± 0.33 µM; against E. coli MurA enzyme (IC50, preincubation 10 min) it was 12.7 µM. The “RA (residual activity)” value at E. coli MurA enzyme (at 100 μM, preincubation 0 min) turned out to be 52 ± 0.55%. For the same molecule, the remaining activity at 100 µM at E. coli MurA enzyme (preincubation 0 min) is less than 60%; on E. coli MurA enzyme (preincubation 10 min) it was 10 ± 0.92%. Further, in the assay on E. coli KA780 [7] (10 μM (DMSO), mean of three ± SEM), the “Average diameter of inhibition zone (ZI)” value is listed as 11 ± 0.23 mm. In assay [13], the bactericidal/fungicidal effect entry is “bactericidal and fungicidal activities”.
Take `Nc1nc2c(-c3ccc([N+](=O)[O-])cc3)nn(-c3ccccc3)c2s1` [Compound 2, 3-(4-nitrophenyl)-1-phenyl-1H-pyrazolo[4,3-d]thiazol-5-amine]: the zone of inhibition at 10 µM in the assay with P. mirabilis KA320 [1] came out at 16 ± 0.79 mm; with E. faecalis KA247 [4], 17 mm; with E. coli KA780 [7], 17 ± 0.62 mm; in the assay with C. tropicalis KA205 [9], 16 ± 0.63 mm; with C. albicans KA205 [10] it was 17 ± 0.16 mm; in the assay on S. aureus KA112 [12], 17 ± 0.39 mm. Moreover, the MIC with S. aureus KA112 [2] stood at 8 µg/mL (≈ 23.7 µM); in the assay on E. coli KA780 [3] it was 4 µg/mL (≈ 11.9 µM); against C. albicans KA205 [5] it was 1 µg/mL (≈ 2.96 µM); against C. tropicalis KA205 [6], 1 µg/mL (≈ 2.96 µM); against P. mirabilis KA320 [8], 8 µg/mL (≈ 23.7 µM); in the assay on E. faecalis KA247 [11] it was 8 µg/mL (≈ 23.7 µM). Besides, the MBC with S. aureus KA112 [2] is 0.5 µg/mL (≈ 1.48 µM); in the assay with E. coli KA780 [3] it was 0.5 µg/mL (≈ 1.48 µM); in the assay with P. mirabilis KA320 [8], 1 µg/mL (≈ 2.96 µM). Also, the MFC with C. albicans KA205 [5] is 0.5 µg/mL (≈ 1.48 µM); in the assay on C. tropicalis KA205 [6] it was 2 µg/mL (≈ 5.93 µM).
As to `O=[N+]([O-])c1ccc(-c2nn(-c3ccccc3)c3sc(NC(c4cccs4)P(=O)(Oc4ccccc4)Oc4ccccc4)nc23)cc1` (centres unmarked) [Compound 6a, Diphenyl(((3-(4-nitrophenyl)-1-phenyl-1H-pyrazolo[4,3-d]thiazol-5-yl)amino)(thiophen-2-yl)methyl)phosphonate], the zone of inhibition at 10 µM in the assay on P. mirabilis KA320 [1] is 18 ± 0.5 mm; in the assay on E. faecalis KA247 [4], 18 ± 0.74 mm; in the assay on E. coli KA780 [7], 19 ± 0.66 mm; in the assay on C. tropicalis KA205 [9] it was 20 ± 0.2 mm; in the assay with C. albicans KA205 [10], 20 ± 0.89 mm; in the assay with S. aureus KA112 [12], 19 mm. The MIC in the assay with S. aureus KA112 [2] came to 1 µg/mL (≈ 1.5 µM); against E. coli KA780 [3], 1 µg/mL (≈ 1.5 µM); in the assay on C. albicans KA205 [5], 0.5 µg/mL (≈ 0.751 µM); in the assay with C. tropicalis KA205 [6], 0.5 µg/mL (≈ 0.751 µM); with P. mirabilis KA320 [8] it was 2 µg/mL (≈ 3 µM); in the assay on E. faecalis KA247 [11], 2 µg/mL (≈ 3 µM). Moreover, the MBC with S. aureus KA112 [2] was found to be 1 µg/mL (≈ 1.5 µM); in the assay with E. coli KA780 [3] it was 0.5 µg/mL (≈ 0.751 µM); in the assay on P. mirabilis KA320 [8], 1 µg/mL (≈ 1.5 µM). Also, the MFC stood at 0.5 µg/mL (≈ 0.751 µM) in the assay on C. albicans KA205 [5] and 1 µg/mL (≈ 1.5 µM) in the assay on C. tropicalis KA205 [6].
As to `CCOP(=O)(OCC)C(Nc1nc2c(-c3ccc([N+](=O)[O-])cc3)nn(-c3ccccc3)c2s1)c1ccc(N(C)C)cc1` (centres unmarked) [Compound 4, Diethyl((4-(dimethylamino)phenyl)((3-(4-nitrophenyl)-1-phenyl-1H-pyrazolo[4,3-d]thiazol-5-yl)amino)methyl)phosphonate], the zone of inhibition at 10 µM with P. mirabilis KA320 [1] came out at 16 ± 0.34 mm; in the assay on E. faecalis KA247 [4] it was 16 ± 0.8 mm; with E. coli KA780 [7], 17 ± 0.54 mm; in the assay with C. tropicalis KA205 [9] it was 16 ± 0.54 mm; in the assay with C. albicans KA205 [10], 16 ± 0.67 mm; in the assay with S. aureus KA112 [12], 17 mm. For the same molecule, the MIC against S. aureus KA112 [2] was 8 µg/mL (≈ 13.2 µM); with E. coli KA780 [3], 8 µg/mL (≈ 13.2 µM); against C. albicans KA205 [5], 2 µg/mL (≈ 3.3 µM); against C. tropicalis KA205 [6] it was 2 µg/mL (≈ 3.3 µM); with P. mirabilis KA320 [8], 16 µg/mL (≈ 26.4 µM); with E. faecalis KA247 [11], 16 µg/mL (≈ 26.4 µM). Moreover, the MBC in the assay with S. aureus KA112 [2] stood at 2 µg/mL (≈ 3.3 µM); with E. coli KA780 [3], 1 µg/mL (≈ 1.65 µM); in the assay with P. mirabilis KA320 [8] it was 1 µg/mL (≈ 1.65 µM). Further, the values for the MFC in the assay on C. albicans KA205 [5], in the assay on C. tropicalis KA205 [6] and in the assay with fungal isolates were 0.5 µg/mL (≈ 0.824 µM), 1 µg/mL (≈ 1.65 µM) and 1 to 2 µg/mL (≈ 1.65 to 3.3 µM), respectively.
`COc1cccc2c1C(=O)c1c(O)c3c(c(O)c1C2=O)C[C@@](O)(C(=O)CO)C[C@@H]3O[C@H]1C[C@H](N)[C@H](O)[C@H](C)O1` [DOX, Doxorubicin, reference compound] registered an IC50 in [14] of 14.7 µM.
